Active and inactive are the calls of the source. The calls are words filed in the database; no cut-off is given here.
Tests used:
[1] = Half-life estimated in human plasma; type: ADME
Outline: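 Compounds incubated in human plasma. Breakdown followed by TLC separation, and half-life estimated from this.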

[2] = tested on: CEM-c113; experiment: Antiviral activity measured in lymphocytic cell line (CEM-C113) infected with HIV-1 cell free supernatants; type: functional, cell-based; conditions: Homo sapiens
Outline: (§1)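 CEM-Cl13 T-lymphoblastoid cells in RPMI 1640 with 5% heat-inactivated FCS at 37 °C, 5% CO2. Wells seeded with 10000 cells and given compound dilutions in triplicate (DMF stock diluted in water, at most 0.1% DMF final). Infected with HIV-1 LAV-Bru cell-free supernatant at 50-250 times the minimal infecting dose, cultured 7 days. MTT viability read at 540 nm. EC50 is the dose giving 50% protection from CPE. SI is IC50/EC50.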

[3] = Selectivity index expressed as ratio of IC50 (CEM-C113) to EC50 from MTT assay; type: functional; outline: as §1
[4] = tested on: CEM-c113; experiment: Effective concentration that reduces HIV-induced cytopathic effect by 50% was determined by MTT assay.; type: functional, cell-based; conditions: Homo sapiens; outline: as §1
[5] = biological target: Human immunodeficiency virus type 1 reverse transcriptase (Human immunodeficiency virus 1) (UniProt Q72547); experiment: Selectivity index expressed as ratio of IC50 (CEM-C113) to EC50 from RT assay
Outline: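 HIV-1 LAV-Bru cell-free supernatant used to infect CEM-Cl13 cells (10000/well, triplicate compound dilutions, 7-day culture). EC50 is 50% reduction of RT activity. SI is the ratio of the mock-infected MTT IC50 to this EC50.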

[6] = Selectivity index expressed as ratio of IC50 (CEM-C113) to EC50 from MTT assay; inactive; type: functional; outline: as §1

Compound | half-life [1] | IC50 [2] | Selectivity index [5] | Selectivity index [3] | EC50 [4] | Selectivity index [6]
CCCCCCCCCCCCCCCCOC(=O)OCC1C=CC(n2cc(C)c(=O)[nH]c2=O)O1 (centres undefined) | > 24 h | > 20 µM |  | > 66 | 0.3 µM | 
CCCCCCCCCCCCCCCCOP(=O)(OCCC#N)OCC1C=CC(n2cc(C)c(=O)[nH]c2=O)O1 (centres undefined) | 12 h | 17 µM |  | 4 | 4.3 µM | 
CCCCCCCCCCCCCCCCOP(=O)(O)OCC1C=CC(n2cc(C)c(=O)[nH]c2=O)O1 (centres undefined) | > 24 h | 10 µM | 50 | 83 | 0.12 µM | 
CCCCCCCCCCCCCCCCNC(=O)OCC1C=CC(n2cc(C)c(=O)[nH]c2=O)O1 (centres undefined) | > 24 h | > 20 µM |  |  | > 20 µM | inactive

The remaining compounds from weak to strong by IC50 [2], led by results:

half-life [1] | IC50 [2] | Selectivity index [5] | Compound | Selectivity index [3] | EC50 [4] | Selectivity index [6]
> 24 h | 100 µM | 2000 | Cc1cn(C2C=CC(COP(=O)(O)OCC3C=CC(n4cc(C)c(=O)[nH]c4=O)O3)O2)c(=O)[nH]c1=O (centres undefined) | 5000 | 0.02 µM | 
 | 20 µM | 2000 | Cc1cn([C@H]2C[C@H](N=[N+]=[N-])[C@@H](CO)O2)c(=O)[nH]c1=O [ZIDOVUDINE] | 3330 | 0.006 µM | 
12 h | 17 µM |  | Cc1cn(C2C=CC(COP(=O)(OCCC#N)OCC3C=CC(n4cc(C)c(=O)[nH]c4=O)O3)O2)c(=O)[nH]c1=O (centres undefined) | 17 | 1 µM | 
 | 10 µM | 200 | Cc1cn([C@H]2C=C[C@@H](CO)O2)c(=O)[nH]c1=O [STAVUDINE] | 125 | 0.08 µM | 
4 h | 4 µM | 50 | CCCCCCCCCCCCCCCC(=O)OCC1C=CC(n2cc(C)c(=O)[nH]c2=O)O1 (centres undefined) | 40 | 0.1 µM | 

From ChEMBL document CHEMBL1126627, “Synthesis and anti-HIV evaluation of D4T and D4T 5'-monophosphate prodrugs” (J Med Chem, 1993)
